Common to all, as to assay type: functional, organism-based
Test [1] is filed under the species Mus musculus. Description: Uptake of [111In]-labeled compound in tumor at 2 hr pi in the presence of 10 mg NDP. Summed up:
(§1)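 C57 BL/6 female mice, 7–8 weeks old, inoculated s.c. in right flank with 1×10^6 B16/F1 melanoma cells. Used 9–10 days later at tumor weight ~500 mg. […] HPLC-purified 111In-DOTA peptide (neutral pH) given via tail vein, with or without […]. Killed 2 h pi. Tissues weighed and gamma-counted. Uptake expressed as % ID/g.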

The species entered for test [2] is Mus musculus. Briefly: Uptake of [111In]-labeled compound in spleen at 2 hr pi in the presence of 10 mg NDP. The method, boiled down:
as §1

The species named for test [3] is Mus musculus. Briefly: Uptake of [111In]-labeled compound in liver at 2 h pi in the absence of […]. Summed up: as §1
The species named for test [4] is Mus musculus. Briefly: Uptake of [111In]-labeled compound in lung at 2 hr pi in the presence of […]. The method, boiled down:
as §1

For test [5], the species on record is Mus musculus. Description: Uptake of [111In]-labeled compound in pancreas at 2 hr pi in the absence of 10 mg NDP. Summed up:
as §1

Test [6] is filed under the species Mus musculus. Briefly: Uptake of [111In]-labeled compound in kidney at 2 hr pi in the presence of […]. The method, boiled down: as §1
For test [7], the species on record is Mus musculus. Description: Uptake of [111In]-labeled compound in pancreas at 2 hr pi in the presence of 10 mg NDP. Summed up:
as §1

In the case of DOTA-ReCCEHdFRWCRPV-NH2, the ID/g in the test filed under Mus musculus [1] came to 1.95%; in the test filed under Mus musculus [2] it was 0.47%; in the test listed under Mus musculus [3], 0.38%; in the test listed under Mus musculus [4] it was 0.44%; in the test filed under Mus musculus [5], 0.08%; in the test filed under Mus musculus [6], 11.2%. In addition, in the test filed under Mus musculus [7], the ID/g was found to be 0.11%.

(Values after ChEMBL document CHEMBL1135742, “Modification of the structure of a metallopeptide: synthesis and biological evaluation of (111)In-labeled DOTA-conjugated rhenium-cyclized alpha-MSH analogues” (J Med Chem, 2002).)
